# Results taken from ChEMBL document CHEMBL4033783, “Adventures in Scaffold Morphing: Discovery of Fused Ring Heterocyclic Checkpoint Kinase 1 (CHK1) Inhibitors” (J Med Chem, 2018).
# How the values were obtained:
# [1] = molecular target: T1, Serine/threonine-protein kinase Chk1 (Homo sapiens, UniProt O14757); test: Inhibition of CHK1 (unknown origin)
# T1 sequence (O14757 whole entry): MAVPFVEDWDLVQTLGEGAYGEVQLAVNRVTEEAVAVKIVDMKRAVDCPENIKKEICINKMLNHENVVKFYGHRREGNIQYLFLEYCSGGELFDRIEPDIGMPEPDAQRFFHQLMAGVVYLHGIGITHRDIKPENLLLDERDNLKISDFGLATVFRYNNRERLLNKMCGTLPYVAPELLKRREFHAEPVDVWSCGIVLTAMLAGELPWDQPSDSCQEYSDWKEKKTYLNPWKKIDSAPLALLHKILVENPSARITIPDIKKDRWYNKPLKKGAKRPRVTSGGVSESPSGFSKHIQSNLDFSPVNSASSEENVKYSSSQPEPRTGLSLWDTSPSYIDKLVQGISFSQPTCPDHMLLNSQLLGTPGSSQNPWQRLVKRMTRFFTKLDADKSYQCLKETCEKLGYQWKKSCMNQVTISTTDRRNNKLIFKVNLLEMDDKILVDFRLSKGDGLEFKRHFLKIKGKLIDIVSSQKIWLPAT
# [2] = molecular target: Voltage-gated inwardly rectifying potassium channel KCNH2 (Homo sapiens, UniProt Q12809)
# Sequence of Voltage-gated inwardly rectifying potassium channel KCNH2 (Q12809 whole entry): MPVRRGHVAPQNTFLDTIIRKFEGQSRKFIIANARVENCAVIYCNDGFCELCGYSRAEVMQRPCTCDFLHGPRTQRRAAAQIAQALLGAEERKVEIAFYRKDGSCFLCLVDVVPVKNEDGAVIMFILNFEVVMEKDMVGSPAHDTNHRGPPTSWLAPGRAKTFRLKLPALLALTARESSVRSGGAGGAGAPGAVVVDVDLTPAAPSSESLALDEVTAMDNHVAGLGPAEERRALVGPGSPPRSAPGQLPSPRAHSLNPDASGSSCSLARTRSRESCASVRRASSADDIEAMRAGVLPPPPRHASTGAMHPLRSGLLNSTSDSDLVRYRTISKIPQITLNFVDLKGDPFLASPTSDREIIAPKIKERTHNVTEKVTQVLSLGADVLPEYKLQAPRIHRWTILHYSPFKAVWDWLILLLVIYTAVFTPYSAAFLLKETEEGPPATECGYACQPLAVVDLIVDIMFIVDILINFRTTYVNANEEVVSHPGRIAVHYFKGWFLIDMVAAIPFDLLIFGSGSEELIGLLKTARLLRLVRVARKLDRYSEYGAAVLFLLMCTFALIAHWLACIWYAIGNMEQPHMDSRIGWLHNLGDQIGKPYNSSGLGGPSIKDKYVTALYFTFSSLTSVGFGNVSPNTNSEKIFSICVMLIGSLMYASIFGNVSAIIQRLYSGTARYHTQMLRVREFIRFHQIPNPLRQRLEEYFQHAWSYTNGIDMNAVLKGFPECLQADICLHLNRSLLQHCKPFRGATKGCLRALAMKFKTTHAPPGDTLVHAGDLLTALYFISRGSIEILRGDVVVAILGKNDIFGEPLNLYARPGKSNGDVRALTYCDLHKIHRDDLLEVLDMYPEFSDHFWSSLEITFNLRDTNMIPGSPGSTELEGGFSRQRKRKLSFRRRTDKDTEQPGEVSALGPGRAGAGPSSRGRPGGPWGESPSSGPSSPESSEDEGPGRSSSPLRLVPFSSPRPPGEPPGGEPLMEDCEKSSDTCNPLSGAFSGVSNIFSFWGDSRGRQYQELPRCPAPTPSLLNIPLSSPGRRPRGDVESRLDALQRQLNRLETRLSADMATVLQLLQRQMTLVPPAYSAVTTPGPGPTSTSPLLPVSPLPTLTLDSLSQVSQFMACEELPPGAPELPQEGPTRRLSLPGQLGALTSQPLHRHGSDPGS
# Liver = test: Intrinsic clearance in human liver microsomes; format: ADME, microsome
# [3] = Intrinsic clearance in Sprague-Dawley rat liver microsomes at […] after 2 mins in presence of NADPH by HPLC analysis; format: ADME, Microsome
# [4] = Aqueous solubility of the compound in pH 7.4 phosphate buffer by LC-UV analysis; format: physicochemical
# MDA-MB-231 = test: Antiproliferative activity against human MDA-MB-231 cells; format: functional; conditions: for GI50: Homo sapiens, MDA-MB-231
# In short: (§1)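 Proliferation-inhibition concentration-response in the tumour cell lines, run as part of a gemcitabine potentiation assay, with the compound tested as a single agent without gemcitabine. Single-agent GI50 and GI25 were derived from the response curves. Values are the mean of two duplicated runs.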
# NCI-H460 = test: Antiproliferative activity against human H460 cells harboring dominant negative p53 construct; format: functional; conditions: for GI50: Homo sapiens, NCI-H460; in short: as §1
# [5] = Clearance in iv dosed mouse plasma; format: ADME, organism-based
# [6] = Clearance in iv dosed dog plasma; format: ADME, organism-based, Canis lupus familiaris
# [7] = Half life in iv dosed dog plasma; format: ADME, organism-based, Canis lupus familiaris
# [8] = molecular target: T2, Serine/threonine-protein kinase Chk1 (Homo sapiens) (UniProt O14757)
# T2 sequence (whole entry): T1 sequence (O14757 whole entry)
# [9] = Clearance in iv dosed rat plasma; format: ADME, organism-based
# [10] = Volume of distribution at steady state in iv dosed dog plasma; format: ADME, organism-based, Canis lupus familiaris; conditions: read-out: Vdss
# [11] = Volume of distribution at steady state in iv dosed rat plasma; format: ADME, organism-based; conditions: read-out: Vdss
# SW-620 = test: Antiproliferative activity against human SW620 cells; format: functional; conditions: for GI50: Homo sapiens, SW-620; in short: as §1
# [12] = Half life in iv dosed mouse plasma; format: ADME, organism-based
# [13] = Half life in iv dosed rat plasma; format: ADME, organism-based
# [14] = molecular target: T2, Serine/threonine-protein kinase Chk1 (Homo sapiens); remark: listed apart in the source
# [15] = Volume of distribution at steady state in iv dosed mouse plasma; format: ADME, organism-based; conditions: read-out: Vdss
# [16] = molecular target: T2, Serine/threonine-protein kinase Chk1 (Homo sapiens); remark: listed apart in the source
# HCT-116 = test: Abrogation of topotecan-induced G2 phase arrest in human HCT116 cells xenografted in mouse hollow fiber model assessed as ratio of cell levels at G2 phase to G1 phase at 10 mg/kg, iv after 30 hrs relative to control; format: functional
compound,measurement,setting,value
NC(=O)c1cnc(N[C@H]2CCCNC2)c2sc(-c3ccccc3)cc12,IC50,[1],2.6 µM
same,IC50,[2],> 31.6 µM
NC(=O)c1cnc(N[C@H]2CCCNC2)c2cc(-c3ccsc3)sc12,intrinsic clearance (CLint),Liver,29 µL/min/mg
same,IC50,[1],0.006 µM
same,IC50,[2],28 µM
same,intrinsic clearance,[3],72 µL/min/mg
same,solubility,[4],980 µM
NC(=O)c1cnc(N(CCc2ccccc2)[C@H]2CCCNC2)c2cc(-c3ccccc3)sc12,IC50,[1],0.66 µM
NC(=O)c1cnc(O[C@H]2CCCNC2)c2cc(-c3ccccc3)sc12,intrinsic clearance (CLint),Liver,35 µL/min/mg
same,IC50,[1],0.083 µM
same,intrinsic clearance,[3],> 120 µL/min/mg
NC(=O)c1cnc(SC2CCCNC2)c2cc(-c3ccccc3)sc12 (racemic),intrinsic clearance (CLint),Liver,< 5 µL/min/mg
same,IC50,[1],0.056 µM
same,IC50,[2],4.9 µM
same,intrinsic clearance,[3],11 µL/min/mg
NC(=O)c1cnc(N[C@H]2CCCNC2)c2cc(-c3cnn(Cc4ccccc4)c3)sc12,IC50,[1],0.014 µM
NC(=O)c1cnc(N[C@H]2CCCNC2)c2cc(-c3cccc(F)c3)sc12,GI25,MDA-MB-231,0.32 µM
same,GI50,MDA-MB-231,0.641 µM
same,GI25,NCI-H460,1.45 µM
same,GI50,NCI-H460,2.9 µM
same,clearance,[5],1.68 L/h/kg
same,clearance,[6],0.6 L/h/kg
same,IC50,[1],0.012 µM
same,half-life,[7],5.1 h
same,PF,[8],38
same,clearance,[9],11.8 L/h/kg
same,Vd,[10],4.4 L/kg
same,Vd,[11],54.3 L/kg
same,GI25,SW-620,0.42 µM
same,GI50,SW-620,0.841 µM
same,half-life,[12],8.5 h
same,half-life,[13],4.4 h
same,PF,[14],4
same,Vd,[15],4.6 L/kg
same,PF,[16],11
same,solubility,[4],334 µM
NC(=O)c1cnc(N[C@H]2CCCNC2)c2cc(-c3cn[nH]c3)sc12,IC50,[1],0.02 µM
C[C@@H]1CC[C@H](Nc2ncc(C(N)=O)c3sc(-c4ccccc4)cc23)[C@H](C)N1 (racemic),IC50,[1],0.012 µM
same,IC50,[2],8.4 µM
NC(=O)c1ccc(N[C@H]2CCCNC2)c2cc(-c3ccccc3)[nH]c12,intrinsic clearance (CLint),Liver,21 µL/min/mg
same,IC50,[1],0.031 µM
same,IC50,[2],11.6 µM
same,intrinsic clearance,[3],120 µL/min/mg
same,solubility,[4],280 µM
NC(=O)c1ccc(N[C@H]2CCCNC2)c2cc(-c3ccc(Cl)cc3)[nH]c12,IC50,[1],0.015 µM
same,IC50,[2],4.1 µM
same,solubility,[4],320 µM
NC(=O)c1cnc(N[C@H]2CCCNC2)c2cc(-n3ccnc3)sc12,IC50,[1],0.024 µM
C[C@@H]1NCCC[C@@H]1Nc1ncc(C(N)=O)c2sc(-c3ccccc3)cc12,IC50,[1],0.069 µM
same,IC50,[2],5.9 µM
NC(=O)Nc1sc(-c2ccccc2)cc1C(=O)N[C@H]1CCCNC1,GI25,MDA-MB-231,0.3 µM
same,GI50,MDA-MB-231,0.596 µM
same,GI25,NCI-H460,0.62 µM
same,GI50,NCI-H460,1.23 µM
same,PF,[8],67
same,GI25,SW-620,0.42 µM
same,GI50,SW-620,0.839 µM
same,IC50,[2],> 31.6 µM
same,PF,[14],9
same,PF,[16],11
same,solubility,[4],> 2000 µM
NC(=O)c1cnc(N[C@H]2CCCN[C@@H]2CCO)c2cc(-c3ccccc3)sc12 (racemic),IC50,[1],0.083 µM
same,IC50,[2],> 31.6 µM
Cn1cc(-c2cc3c(N[C@H]4CCCNC4)ncc(C(N)=O)c3s2)cn1,IC50,[1],0.006 µM
CN1CCC[C@H](Nc2ncc(C(N)=O)c3sc(-c4ccccc4)cc23)C1,IC50,[1],0.14 µM
Nc1ccn([C@@H]2O[C@H](CO)[C@@H](O)C2(F)F)c(=O)n1 [GEMCITABINE],GI50,MDA-MB-231,0.251 µM
same,GI50,NCI-H460,2.08 µM
same,GI50,SW-620,0.84 µM
NC(=O)c1cnc(N(CCO)[C@H]2CCCNC2)c2cc(-c3ccccc3)sc12,IC50,[1],0.079 µM
same,IC50,[2],> 31.6 µM
NC(=O)c1cnc(N[C@H]2CNCC[C@@H]2O)c2cc(-c3ccccc3)sc12 (racemic),IC50,[1],0.01 µM
same,IC50,[2],> 31.6 µM
CCN(c1ncc(C(N)=O)c2sc(-c3ccccc3)cc12)[C@H]1CCCNC1,IC50,[1],0.035 µM
same,IC50,[2],2.4 µM
C[C@@H]1CC[C@H](Nc2ncc(C(N)=O)c3sc(-c4ccccc4)cc23)CN1 (racemic),IC50,[1],0.021 µM
NC(=O)c1ccc(N[C@H]2CCCNC2)c2cc(-c3ccc(F)cc3)[nH]c12,IC50,[1],0.023 µM
same,IC50,[2],6.7 µM
same,solubility,[4],380 µM
C[C@H]1NCCC[C@@H]1Nc1ncc(C(N)=O)c2sc(-c3ccccc3)cc12,intrinsic clearance (CLint),Liver,< 5 µL/min/mg
same,GI25,MDA-MB-231,0.15 µM
same,GI50,MDA-MB-231,0.306 µM
same,clearance,[5],1.74 L/h/kg
same,clearance,[6],0.6 L/h/kg
same,IC50,[1],0.006 µM
same,half-life,[7],9.4 h
same,PF,[8],124
same,clearance,[9],6.3 L/h/kg
same,Vd,[10],7.1 L/kg
same,Vd,[11],24 L/kg
same,GI25,SW-620,0.36 µM
same,GI50,SW-620,0.725 µM
same,half-life,[12],3.4 h
same,half-life,[13],5.1 h
same,IC50,[2],> 31.6 µM
same,PF,[14],5
same,Vd,[15],4.6 L/kg
same,intrinsic clearance,[3],< 10 µL/min/mg
same,PF,[16],11
NC(=O)c1ccc(N[C@H]2CCCNC2)c2cc(-c3cccc(F)c3)[nH]c12,IC50,[1],0.009 µM
same,IC50,[2],7.7 µM
NC(=O)c1cnc(N[C@H]2CCCNC2)c2cc(-c3cccs3)sc12,intrinsic clearance (CLint),Liver,9.1 µL/min/mg
same,IC50,[1],0.015 µM
same,IC50,[2],> 30 µM
same,intrinsic clearance,[3],36 µL/min/mg
same,solubility,[4],> 1000 µM
NC(=O)c1cnc(N[C@H]2CCCNC2)c2sc(-c3cccc(F)c3)cc12,IC50,[1],6.8 µM
NC(=O)c1cnc(N[C@H]2CCCNC2)c2cc(-c3ccccc3)oc12,IC50,[1],0.33 µM
same,solubility,[4],> 1000 µM
NC(=O)c1cnc(N[C@H]2CCCNC2)c2cc(-c3ccccc3)sc12,intrinsic clearance (CLint),Liver,9.2 µL/min/mg
same,GI25,MDA-MB-231,0.27 µM
same,GI50,MDA-MB-231,0.536 µM
same,GI25,NCI-H460,0.9 µM
same,GI50,NCI-H460,1.8 µM
same,clearance,[5],2.7 L/h/kg
same,clearance,[6],0.66 L/h/kg
same,IC50,[1],0.007 µM
same,half-life,[7],5.4 h
same,PF,[8],28
same,clearance,[9],17.7 L/h/kg
same,Vd,[10],3.7 L/kg
same,Vd,[11],75 L/kg
same,GI25,SW-620,0.49 µM
same,GI50,SW-620,0.97 µM
same,half-life,[12],1.5 h
same,Ratio,HCT-116,3.2
same,half-life,[13],3.1 h
same,IC50,[2],19.7 µM
same,PF,[14],5
same,Vd,[15],4 L/kg
same,intrinsic clearance,[3],32 µL/min/mg
same,PF,[16],12
same,solubility,[4],> 1000 µM
CN(c1ncc(C(N)=O)c2sc(-c3ccccc3)cc12)[C@H]1CCCNC1,intrinsic clearance (CLint),Liver,10 µL/min/mg
same,IC50,[1],0.025 µM
same,IC50,[2],2.7 µM
same,intrinsic clearance,[3],37 µL/min/mg
